Compound activity as filed in PubChem.
Rows were chosen to be rich in hits. Some 0.48% of all compounds tested hit in one or more screens of this group.
Rce1 inh: yeast Ras-converting enzyme inhibition; Q03530; yeast membranes, quenched prenylated peptide cleavage fluorescence; calls only; 290,000 compounds, 0.27% hits; AID 2563;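 active means fall in fluorescence gain of 50% or more versus controls, with final raw signal at or below 3038400; inconclusive means same 50% fall but final raw signal above 3038400; inactive means fall in fluorescence gain under 50%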;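 further: plate controls were neutral control wells for no effect and wells lacking membranes for full effect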
Target sequence (Q03530 whole entry, looked up): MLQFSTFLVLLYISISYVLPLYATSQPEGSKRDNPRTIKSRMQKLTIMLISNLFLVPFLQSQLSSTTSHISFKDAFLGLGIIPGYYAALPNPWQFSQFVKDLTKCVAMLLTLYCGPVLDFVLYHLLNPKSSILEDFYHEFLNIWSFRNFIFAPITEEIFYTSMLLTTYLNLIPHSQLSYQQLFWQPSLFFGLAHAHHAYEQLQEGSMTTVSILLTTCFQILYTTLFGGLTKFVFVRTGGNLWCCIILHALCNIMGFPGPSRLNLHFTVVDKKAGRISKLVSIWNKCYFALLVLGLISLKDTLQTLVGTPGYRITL
proCasp7 act: activates human procaspase-7, counter-screen for procaspase-3 activators | recombinant procaspase-7, Ac-DEVD-pNA absorbance 405 nm; D23A/D198A/D206A triple mutant, cannot self-cleave; scale: DMSO 0, 5 µM enzyme 100 | activation, % at 8.5 µM | 330,000 compounds, 0.093% hits | AID 463210;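 active means percent activation above the screen-wide mean plus 3 SD, cut at about 25% in these data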
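Assay system: Uncleavable procaspase-7 mutant enzyme | Input: 2 µM procaspase-7 mutant as dispensed | Timing: 1 h compound preincubation, 2 h substrate cleavage, 25 °C | Repeats: One well per compound | Control set: DMSO wells as 0%, DMSO with 5 µM added PC-7 as 100% | Technique: Epi-absorbance of released pNA at 405 nm, two timepoints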
proCasp3 act: procaspase-3 (human) activation. 330,000 compounds, 0.11% hits. P42574. activation, % at 8.5 µM. recombinant procaspase-3 D3A, Ac-DEVD-pNA absorbance 405 nm. AID 463141;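 active means activation above the mean of all tested compounds plus 3 SD, cut at about 21% in these data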;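 further: 0% = DMSO alone and 100% = DMSO wells spiked with extra 5 µM PC-3 D3A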
Target sequence (P42574 whole entry D9A/D28A/D175A): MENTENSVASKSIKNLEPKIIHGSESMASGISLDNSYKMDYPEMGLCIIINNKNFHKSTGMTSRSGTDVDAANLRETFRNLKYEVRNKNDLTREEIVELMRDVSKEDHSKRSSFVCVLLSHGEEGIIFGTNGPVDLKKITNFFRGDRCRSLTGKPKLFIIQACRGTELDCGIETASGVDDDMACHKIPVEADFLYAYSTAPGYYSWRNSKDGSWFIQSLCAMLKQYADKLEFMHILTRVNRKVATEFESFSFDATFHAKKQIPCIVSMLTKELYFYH
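Assay system: Autoprocessing-dead procaspase-3 D3A mutant enzyme; also added: Ac-DEVD-pNA; doses: one concentration, 8.5 µM nominal, 0.8% DMSO; times: 1 h compound preincubation, 2 h substrate hydrolysis at 25 °C; technique: 405 nm absorbance of p-nitroaniline, reads at 0 and 120 min; measure: % activation between DMSO and enzyme-spiked controls; repeats: single replicate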
Bfl-1 A1 inh: inhibitors of the anti-apoptotic protein A1, read as caspase activation | MEF A1-2A-BIM cells, Caspase-Glo 3/7 luminescence, 3 h; percent of clofoctol response, vehicle zero | caspase activation, % (concentration not given with the values) | 330,000 compounds, 0.066% hits;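 active means over half of replicate activation scores above 10%, or exactly half above 10 with the replicate mean above 10; inconclusive means replicate mean below 10 yet half the replicates above 10; inactive means over half of replicates below 10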
PolyA inh: inhibitors of polyadenylation in S. cerevisiae. S. cerevisiae SKY197-pL101 polyadenylation reporter, beta-gal luminescence; efflux-impaired pdr1/pdr3 knockout yeast; score 100 = 6 SD above DMSO. activity score, % at 12 µM. 300,000 compounds, 0.02% hits;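 active means lowest replicate activity score at least 50, where 100 means six control SD above control mean; inconclusive means lowest score under 50 but half or more replicates reach 50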;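 further: yeast exposed to compound for 9 h at 30 °C; higher score means more reporter readthrough which indicates perturbed polyadenylation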
proCasp7 act trip: counter-screen for procaspase-3 activators: activators of human procaspase-7 | shares compounds with proCasp3 act | recombinant procaspase-7, Ac-DEVD-pNA absorbance; asp23/198/206-to-Ala mutant, cannot self-cleave | activation, % at 8.5 µM | 210 tested, under 10 active;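 active means mean activation above a set limit taken from an earlier procaspase-7 screen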;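 further: 0% = DMSO wells and 100% = DMSO plus 5 µM procaspase-7 enzyme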
proCasp3 confirm: procaspase-3 (human) activation, confirmed. 210 compounds, 10% hits. shares compounds with proCasp3 act. recombinant PC-3 D3A, Ac-DEVD-pNA absorbance 405 nm; 100% is higher-enzyme control. activation, % at 8.5 µM;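 active means mean activation above a set limit carried over from the earlier primary screen, cut at about 22% in these data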
An asterisk follows results filed as active; i = inactive; ? = inconclusive; . = not tested or not shown.

SMILES | Rce1 inh | proCasp7 act | proCasp3 act | Bfl-1 A1 inh | PolyA inh | proCasp7 act trip | proCasp3 confirm
CCCCn1nc(C(=O)N(C)C2CCCCC2)c2ccccc2c1=O | . | 9.4 | 22.1* | 0.7 | . | 1.1 | 5.2
Cc1ccc2c(O)c(C)c(=O)[nH]c2n1 | i | 1.7 | -2.1 | 1.0 | -4.2 | . | .
CCCNC(=O)C(Cc1ccc(Cl)cc1)NC(=O)c1ccc(C#N)cc1 (centres undefined) | . | 8.9 | -0.4 | 0.3 | . | . | .
COc1ccc(N2CCN(C(=O)CC34CC5CC(CC(C5)C3)C4)CC2)c([N+](=O)[O-])c1 | i | -3.0 | 21.7* | 0.7 | -19.4 | 2.0 | 3.7
C=CCN(c1ccccc1OC)S(=O)(=O)c1cccc(C(=O)OCC(=O)c2c[nH]c3ccccc23)c1 | i | -14.2 | 21.9* | 0.1 | 7.0 | 2.9 | 3.3
Cc1cc(C)c(C#N)c(SCc2nc3ccccc3[nH]2)n1 | i | 2.5 | 156.3* | -0.2 | 12.1 | -2.0 | 5.4
CCCCCn1c(-c2ccco2)nc2nc3ccccc3nc21 | i | 6.7 | 5.3 | 0.3 | -0.7 | . | .
Cc1cccc(C2=NN(c3ccc(Br)cc3)[C@@H](C(=O)N3CCOC3=O)[C@@H]2c2ccc(Cl)cc2)c1 | . | 24.8 | 23.2* | . | . | -20.9 | -13.1
CCCc1ccc(OCc2ccc(C(=O)N3CCSCC3)o2)cc1 | i | -1.2 | 21.9* | 0.0 | 11.5 | 4.7 | 4.0
Cc1c(O)ccc2c(CN3CCOCC3)cc(=O)oc12 | i | 21.8 | 21.5* | -0.6 | 9.3 | -19.4 | -12.9
N#Cc1cc2c(nc1SCc1nc3ccccc3[nH]1)CCC2 | i | -5.6 | 1.4 | -8.3 | -23.0 | . | .
CC(C)(C)c1csc(NC(=O)c2ccccc2O)n1 | i | -2.0 | -1.2 | -1.5 | -63.8 | . | .
Cc1ccc(OCc2cc(C(=O)N3CCCC(O)C3)no2)cn1 (centres undefined) | i | 6.3 | 2.9 | 1.7 | -6.0 | . | .
COc1cccc(/C=N/NC(=O)c2cccc3ccccc23)c1OC | i | -2.6 | 6.2 | 1.0 | 8.4 | . | .
Cc1ccc(-c2cc(C(F)(F)F)c(C#N)c(SCCC#N)n2)o1 | i | 12.1 | 22.2* | 0.7 | -9.8 | 41.0* | 52.1*
Cc1c(Cc2ccccc2)sc(/N=C/c2c(O)ccc3ccccc23)c1C(N)=O | i | 10.2 | 31.9* | 0.2 | -1.1 | 9.0 | 25.7*
CCN1C(=O)c2cccc3c(S(=O)(=O)N(C(C)=O)c4ccc(OC(C)=O)cc4)ccc1c23 | . | -0.3 | 23.7* | -1.0 | . | -21.8 | -11.9
CCOC(=O)c1cc(-c2ccc(/C=N\n3cnnc3)o2)ccc1Cl | i | 24.8 | 28.7* | 0.8 | 12.2 | 0.8 | 1.9
COc1ccc(/C=N/NC(=S)NCc2ccccc2)cc1OC | i | -2.3 | 9.4 | -0.4 | 7.2 | . | .
O=C(CCNS(=O)(=O)c1cccc2nsnc12)N1CC(=O)N(CCc2ccccc2)C(=O)C1 | i | 10.8 | 23.8* | 0.6 | 8.0 | 2.0 | 4.6
O=C1OCCN1C(=O)[C@H]1[C@H](c2ccc(Cl)cc2)C(c2ccccc2)=NN1c1ccc(Br)cc1 | . | 24.0 | 28.0* | . | . | -20.2 | -10.4
Cc1ccc(S(=O)(=O)N(CC(=O)N2CCC(C)CC2)c2ccccc2)cc1 | i | 0.7 | 22.9* | 0.3 | 3.9 | 2.3 | 4.9
CCCCCCN1C=CC(=C/C=C(\C#N)C(=O)OCC)C=C1 | i | -20.2 | 24.4* | 0.2 | -6.4 | -20.6 | -8.9
CCOc1ccc(NC(=O)CN(C)C(=O)CCNC(=O)c2ccco2)cc1OCC | . | -5.5 | 1.8 | 0.9 | . | . | .
Cc1sc(NC(=O)CSc2nnnn2C2CCCCC2)c(C#N)c1C | i | 2.1 | 1.8 | -0.6 | -7.2 | . | .
SMILES | Rce1 inh | proCasp7 act | proCasp3 act | Bfl-1 A1 inh | PolyA inh | proCasp7 act trip | proCasp3 confirm
CN(CC(=O)Nc1cccc(F)c1)C(=O)CN1C(=O)NC2(CCCC2)C1=O | . | 8.9 | 9.0 | 0.0 | . | . | .
Cc1cc(C)c(C#N)c(SCc2nnc(-c3ccccc3)o2)n1 | i | 22.8 | 124.9* | 0.2 | -25.9 | -15.4 | -18.4
Cc1ccc(-c2csc(N3CCN(CCCn4c(C(F)(F)F)nc5ccccc54)CC3)n2)cc1 | i | 10.2 | 0.3 | -0.1 | 8.0 | . | .
O=C(CSc1ccccn1)N1CCc2ccccc21 | i | 7.5 | -7.8 | -6.6 | 5.3 | . | .
O=C1OCCN1C(=O)[C@H]1[C@H](c2ccc(Cl)cc2)C(c2cccc(Cl)c2)=NN1c1ccccc1 | i | 18.4 | 23.1* | 0.8 | 1.4 | -21.5 | -13.9
CC(=O)c1cccc(NS(=O)(=O)c2ccc(N/C=C\C(=O)c3ccc(C)cc3)cc2)c1 | i | 22.2 | 37.9* | -0.5 | 8.9 | -0.9 | 1.0
CCOC(=O)C(C)(C)Oc1cccc2c1S(=O)(=O)c1ccccc1-2 | i | 0.6 | 13.4 | 0.4 | -3.5 | . | .
CCCC1C(C#N)=C(N)Oc2cc(C)n(C)c(=O)c21 (centres undefined) | i | 24.1 | 17.6 | 0.1 | -4.6 | . | .
COc1cc2c(C#N)c(N3CCOCC3)nc(N)c2c(N)n1 | i | 4.9 | 2.5 | 1.2 | 7.4 | . | .
CCOC(=O)C1CCN(C(=O)CCc2c(C)nc3cc(-c4ccccc4)nn3c2C)CC1 | i | -5.2 | -5.6 | 0.5 | -18.6 | . | .
CCC(C)C(=O)Nc1ccc(S(=O)(=O)Nc2nccs2)cc1 (centres undefined) | i | 12.2 | -2.4 | -0.3 | -13.2 | . | .
COc1ccc(NC(=O)CSc2nc3ccccc3nc2N2CCCC2)cc1Cl | i | -0.9 | 29.7* | -0.1 | 7.2 | -2.7 | -2.7
CC(=O)Oc1c(-c2ccc(Br)o2)oc2ccccc2c1=O | i | 24.2 | 26.5* | 0.6 | 21.2 | -4.1 | 21.5*
c1ccc(-c2[nH]ncc2CN2CCN(Cc3ccc4c(c3)OCO4)CC2)cc1 | i | 1.3 | -4.0 | 0.7 | -5.3 | . | .
CCC(CO)NCC(O)COCc1ccc2c(c1)OCO2 (centres undefined) | i | 6.0 | -2.3 | 0.2 | -3.3 | . | .
CC(=O)NCCc1nc2ccccc2n1Cc1ccc(C)cc1 | i | 1.6 | 29.1* | 0.9 | -11.8 | 1.5 | 7.8
CCOC(=O)C1=C(C)NC(C)=C(C(=O)OCC)C1/C=C/c1ccccc1 | i | 12.4 | 11.3 | -0.5 | -2.4 | . | .
CCOc1ccccc1NC(=O)COc1coc(CN2CCc3ccccc3C2)cc1=O | i | 7.1 | 21.6* | -0.8 | ? | 3.1 | 6.0
CCCCn1c(N)c(N(CC(C)C)C(=O)C2CC(=O)N(c3ccc(C)cc3)C2)c(=O)[nH]c1=O (centres undefined) | i | -6.8 | 22.2* | 0.0 | 17.7 | -0.7 | 4.7
CC(C)CCNC(=O)c1onc(CSc2ccccc2)c1C(=O)NCCC(C)C | i | -6.1 | 6.2 | -0.1 | 6.1 | . | .
